Each block holds one molecule with its values, some of them ahead of it. Positions of bridges follow the written chain, without caps; N, C: chain ends. Residues, ends and D or L forms follow the SMILES beside them. No end group written: not given here.
What was measured:
aldolase (PT1) [1] = target: T1, aldolase (PT1) (Oryctolagus cuniculus, UniProt P00883); assay: Surface plasmon resonance; assay type: binding, rabbit; conditions: PT1 (tetrameric), 600 pM vs 326 nM
T1 sequence (P00883 1-364): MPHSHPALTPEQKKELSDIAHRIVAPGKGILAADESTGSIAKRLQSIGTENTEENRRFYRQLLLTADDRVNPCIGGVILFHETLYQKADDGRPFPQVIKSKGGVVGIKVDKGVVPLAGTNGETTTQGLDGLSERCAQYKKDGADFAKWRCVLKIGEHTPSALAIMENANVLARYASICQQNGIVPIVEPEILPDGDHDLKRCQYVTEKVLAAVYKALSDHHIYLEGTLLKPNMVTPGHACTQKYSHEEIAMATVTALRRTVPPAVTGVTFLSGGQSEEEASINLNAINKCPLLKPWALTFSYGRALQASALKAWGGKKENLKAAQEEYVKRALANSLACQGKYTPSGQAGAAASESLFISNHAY
Procedure, shortened: (§1)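 Targets were amine-coupled with EDC/NHS, then ethanolamine pH 8.5. PT1 was coupled at 200 µg/mL and PT5 at 30 µg/mL, both in 10 mM NaAc pH 5.2. PT3 was coupled at 10 µg/mL in 10 mM NaAc pH 4.5. Two-fold dilutions of chemically synthesised peptide were run in PBS pH 7.4 with 0.005% Tween-20 and 2% DMSO, at 25 °C and 30 µL/min. KD, kon and koff were recorded.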

aldolase (PT1) [2] = target: T1, aldolase (PT1); assay: Yeast surface display titration; assay type: binding, rabbit
streptavidin (PT2) = streptavidin (PT2) (Streptomyces avidinii, UniProt P22629); assay: Yeast surface display titration; assay type: binding
α-chymotrypsin (PT5) = α-chymotrypsin (PT5) (Bos taurus, UniProt P00766); assay: Yeast surface display titration; assay type: binding, bovine
[3] = target: bovine α-chymotrypsin (PT5) (Bos taurus, UniProt P00766); assay: Residual enzyme activity, chromogenic substrate; assay type: biochemical
strep-tactin (PH2.1) = assay: Yeast surface display titration, specificity; assay type: binding; conditions: from KDapp values
carbonic anhydrase (PT4) = carbonic anhydrase (PT4) (Bos taurus, UniProt P00921); assay: Yeast surface display titration; assay type: binding, bovine; conditions: ratio of KDapp values
α-chymotrypsin = conditions: natural inhibitor, Fig. 9d; cited from earlier work
[4] = target: carbapenemase GES-5 (PT3) (Klebsiella pneumoniae, UniProt Q09HD0); assay: Surface plasmon resonance; assay type: binding; conditions: soluble chemically synthesised isomers of MP3.2
Procedure, shortened: as §1

Sequence of carbonic anhydrase (PT4) (P00921 whole entry): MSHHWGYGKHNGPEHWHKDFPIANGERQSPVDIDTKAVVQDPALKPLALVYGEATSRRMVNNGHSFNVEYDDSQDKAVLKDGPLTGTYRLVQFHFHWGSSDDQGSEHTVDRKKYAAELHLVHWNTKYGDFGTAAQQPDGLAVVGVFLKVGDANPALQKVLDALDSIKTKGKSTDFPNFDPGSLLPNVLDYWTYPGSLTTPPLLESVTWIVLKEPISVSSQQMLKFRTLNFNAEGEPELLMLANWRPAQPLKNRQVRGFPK
Sequence of streptavidin (PT2) (P22629 37-163 limits assumed): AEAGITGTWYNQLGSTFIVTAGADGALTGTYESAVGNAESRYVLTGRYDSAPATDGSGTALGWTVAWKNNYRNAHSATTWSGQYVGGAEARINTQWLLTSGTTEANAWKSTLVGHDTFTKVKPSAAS
Sequence of carbapenemase GES-5 (PT3) (Q09HD0 19-287): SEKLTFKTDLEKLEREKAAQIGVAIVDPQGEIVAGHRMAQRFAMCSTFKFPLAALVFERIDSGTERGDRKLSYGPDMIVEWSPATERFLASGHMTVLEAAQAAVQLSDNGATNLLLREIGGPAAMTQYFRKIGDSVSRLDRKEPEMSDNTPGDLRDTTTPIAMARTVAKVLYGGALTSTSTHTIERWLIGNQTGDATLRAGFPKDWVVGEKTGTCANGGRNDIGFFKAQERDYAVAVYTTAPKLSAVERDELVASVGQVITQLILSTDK

Molecule: CC(C)C[C@@H]1NC(=O)[C@H](C(C)C)NC(=O)[C@H](CCC(=O)O)NC(=O)[C@@H](NC(=O)[C@H](C)N)CSSC[C@@H](C(=O)N[C@@H](CO)C(=O)NCC(N)=O)NC(=O)CNC(=O)[C@H]([C@@H](C)O)NC(=O)[C@H](Cc2c[nH]c3ccccc23)NC(=O)[C@H](CC(=O)O)NC(=O)[C@H](Cc2ccc(O)cc2)NC(=O)[C@H](CO)NC1=O [MP1.1] (H-ACEVLSYDWTGCSG-NH2; disulfide 2-12)
- discrepancy between KD by yeast surface titration and by SPR (aldolase (PT1) [1]): ~ 500 fold
- Kd (aldolase (PT1) [2]): 0.6 nM

Molecule: CC[C@H](C)[C@@H]1NC(=O)[C@H](C(C)C)NC(=O)[C@H](Cc2ccc(O)cc2)NC(=O)[C@H](Cc2ccccc2)NC(=O)[C@H](CCC(N)=O)NC(=O)[C@@H]2CCCN2C(=O)[C@H](Cc2c[nH]cn2)NC(=O)[C@H](Cc2ccc(O)cc2)NC(=O)[C@H](Cc2c[nH]cn2)NC(=O)[C@@H](NC(=O)[C@H](C)N)CSSC[C@@H](C(=O)N[C@@H](CO)C(=O)NCC(N)=O)NC1=O [MP2.2] (H-ACHYHPQFYVICSG-NH2; disulfide 2-12)
- tighter binding to PT2 than MP2.5 (streptavidin (PT2); ratio of KDapp values): 3 fold

- higher binding affinity to PT5 than MP5.2 (α-chymotrypsin (PT5); ratio of KDapp values): 2 fold
- tighter binding to PT5 than MP5.5 (α-chymotrypsin (PT5); ratio of KDapp values): 5 fold
Molecule: CC[C@H](C)[C@@H]1NC(=O)[C@H](Cc2c[nH]c3ccccc23)NC(=O)[C@H]([C@@H](C)O)NC(=O)[C@H](Cc2c[nH]c3ccccc23)NC(=O)[C@H](CC(=O)O)NC(=O)[C@H](CCCNC(=N)N)NC(=O)[C@@H](NC(=O)[C@H](C)N)CSSC[C@@H](C(=O)N[C@@H](CO)C(=O)NCC(N)=O)NC(=O)[C@H](CCC(N)=O)NC1=O [MP5.1] (H-ACRDWTWIQCSG-NH2; disulfide 2-10)

Molecule: CC[C@H](C)[C@@H]1NC(=O)[C@H]([C@@H](C)O)NC(=O)CNC(=O)[C@H](CCCNC(=N)N)NC(=O)[C@H](CC(C)C)NC(=O)[C@@H]2CSSC[C@@H](C(=O)N[C@@H](CO)C(=O)NCC(N)=O)NC(=O)[C@H](CSSC[C@H](NC(=O)[C@H](C)N)C(=O)N[C@@H](C)C(=O)N[C@@H](Cc3c[nH]c4ccccc34)C(=O)N2)NC1=O [MP5.4.1] (H-ACAWCLRGTICCSG-NH2; disulfide 2-11, 5-12)
- Ki [3]: 50.8 nM

Molecule: CC[C@H](C)[C@H](NC(=O)[C@@H](NC(=O)CNC(=O)[C@H](CCCNC(=N)N)NC(=O)[C@H](CC(C)C)NC(=O)[C@@H]1CSSC[C@H](NC(=O)[C@H](C)N)C(=O)N[C@@H](C)C(=O)N[C@@H](Cc2c[nH]c3ccccc23)C(=O)N1)[C@@H](C)O)C(=O)N[C@H]1CSSC[C@@H](C(=O)N[C@@H](CO)C(=O)NCC(N)=O)NC1=O [MP5.4.2] (H-ACAWCLRGTICCSG-NH2; disulfide 2-5, 11-12)
- Ki [3]: 11.3 nM

- tighter binding to PT5 than MP5.5 (α-chymotrypsin (PT5); ratio of KDapp values): 46 fold
- Kd (α-chymotrypsin (PT5); read-out: KDapp, yeast-displayed peptide vs soluble PT5, text value): 0.2 nM
Molecule: ACAWCLRGTICCSG (also: bicyclic or more (positions not given here)) [MP5.4]

- tighter binding to PT5 than MP5.5 (α-chymotrypsin (PT5); ratio of KDapp values): 3 fold
Molecule: ACCYRIYCPCSG (also: bicyclic or more (positions not given here)) [MP5.3]

Molecule: ACHYHPQFYMRCSG (disulfide 2-12 (inferred)) [MP2.6]
- tighter binding to PT2 than MP2.4 (streptavidin (PT2); ratio of KDapp values): 6 fold
- Kd (streptavidin (PT2); read-out: KDapp, yeast-displayed peptide vs soluble PT2, text value): 0.2 to 0.3 nM

- tighter binding to PH2.1 than to PT2 (strep-tactin (PH2.1)): ~2 fold
Molecule: ACIMVHYDRVECSG (disulfide 2-12 (inferred)) [MP2.3]

- higher binding affinity for PT4 than MP4.4 (carbonic anhydrase (PT4)): 16 fold
- tighter binding to PT4 than MP4.2 (carbonic anhydrase (PT4)): 4 fold
- tighter binding to PT4 than MP4.3 (carbonic anhydrase (PT4)): 9 fold
Molecule: ACLVGPYYMLDCSG (disulfide 2-12 (inferred)) [MP4.1]

- tighter binding to PH2.1 than to PT2 (strep-tactin (PH2.1)): ~ 10 fold
Molecule: ACSMCHPQGDFCYWACSG (also: bicyclic or more (positions not given here)) [MP2.1]

Molecule: H-TVLRGCWTFSFPPKPCI-NH2 [HECI, reference compound]
- Ki (α-chymotrypsin): 3900 nM

Molecule: MP3.2.1: chemically synthesised ‘two rings’ isomer of MP3.2 (ACRYICLSFRHCGWFCSG-NH2; disulfide 2-12, 6-16; N-terminus assumed; SMILES CC[C@H](C)[C@@H]1NC(=O)[C@H](Cc2ccc(O)cc2)NC(=O)[C@H](CCCNC(=N)N)NC(=O)[C@@H](NC(=O)[C@H](C)N)CSSC[C@@H]2NC(=O)[C@H](Cc3c[nH]cn3)NC(=O)[C@H](CCCNC(=N)N)NC(=O)[C@H](Cc3ccccc3)NC(=O)[C@H](CO)NC(=O)[C@H](CC(C)C)NC(=O)[C@H](CSSC[C@@H](C(=O)N[C@@H](CO)C(=O)NCC(N)=O)NC(=O)[C@H](Cc3ccccc3)NC(=O)[C@H](Cc3c[nH]c4ccccc34)NC(=O)CNC2=O)NC1=O)
- interaction with immobilised PT3 (SPR), in words [4]: no or very weak interactions

Molecule: MP3.2.2: chemically synthesised ‘two rings’ isomer of MP3.2 (ACRYICLSFRHCGWFCSG-NH2; disulfide 12-16, 2-6; N-terminus assumed; SMILES CC[C@H](C)[C@@H]1NC(=O)[C@H](Cc2ccc(O)cc2)NC(=O)[C@H](CCCNC(=N)N)NC(=O)[C@@H](NC(=O)[C@H](C)N)CSSC[C@@H](C(=O)N[C@@H](CC(C)C)C(=O)N[C@@H](CO)C(=O)N[C@@H](Cc2ccccc2)C(=O)N[C@@H](CCCNC(=N)N)C(=O)N[C@@H](Cc2c[nH]cn2)C(=O)N[C@H]2CSSC[C@@H](C(=O)N[C@@H](CO)C(=O)NCC(N)=O)NC(=O)[C@H](Cc3ccccc3)NC(=O)[C@H](Cc3c[nH]c4ccccc34)NC(=O)CNC2=O)NC1=O)
- interaction with immobilised PT3 (SPR), in words [4]: no or very weak interactions
